Reference: ChEMBL document CHEMBL1135980, “Novel angular benzophenazines: dual topoisomerase I and topoisomerase II inhibitors as potential anticancer agents” (J Med Chem, 2002)

Key:
[1] = test system: NCI-H69; test: Rf is the resistance factor and is the ratio of the IC50 on the resistant cell line over the IC50 on the parental H69/P cell line; type: functional, Homo sapiens
In short: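 Resistance factor computed as IC50 in H69/LX4 (Pgp-overexpressing) divided by IC50 in H69/P. Both IC50s come from a 5-6 day Alamar Blue proliferation assay.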

[2] = test system: NCI-H69; test: Cytotoxicity measured using the drug resistant, P-glycoprotein (Pgp) expressing human small cell lung carcinoma cell line H69/LX4; type: functional, cell-based
In short: (§1)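 H69/P (parental) or H69/LX4 (P-glycoprotein-overexpressing) human SCLC cells; compound added, then 5-6 days incubation; proliferation read with Alamar Blue.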

[3] = test system: NCI-H69; test: Cytotoxicity measured using the H69 parental (H69/P) human small cell lung carcinoma cell line; type: functional, cell-based; in short: as §1

Structure (SMILES): COc1cccc2c1ccc1nc3cccc(C(=O)NC(CN(C)C)C(=O)O)c3nc12 (centres undefined)
- Rf [1]: >23
- IC50 [2]: > 5000 nM
- IC50 [3]: 211 nM

Structure (SMILES): CC(C)Oc1cccc2c1ccc1nc3cccc(C(=O)NCCN(C)C)c3nc12
- Rf [1]: 2.1
- IC50 [2]: 874 nM
- IC50 [3]: 420 nM

Structure (SMILES): CN(C)CCNC(=O)c1cccc2nc3ccc4c(N(C)C)cccc4c3nc12
- Rf [1]: 1.2
- IC50 [2]: 925 nM
- IC50 [3]: 778 nM

Structure (SMILES): COc1cccc2c1ccc1nc3cccc(C(=O)N[C@@H]4CCN(C)C4)c3nc12
- Rf [1]: 1.6
- IC50 [2]: 128 nM
- IC50 [3]: 79 nM

Structure (SMILES): CNS(=O)(=O)c1cccc2c1ccc1nc3cccc(C(=O)NCCN(C)C)c3nc12
- Rf [1]: >7.8
- IC50 [2]: > 5000 nM
- IC50 [3]: 638 nM

Structure (SMILES): COc1cccc2c1ccc1nc3cc(Br)cc(C(=O)NCCN(C)C)c3nc12
- Rf [1]: 0.6
- IC50 [2]: 100 nM
- IC50 [3]: 159 nM

Structure (SMILES): CN(C)CCNC(=O)c1cccc2nc3ccc4c(OCC(N)=O)cccc4c3nc12
- Rf [1]: 3.7
- IC50 [2]: 328 nM
- IC50 [3]: 89 nM

Structure (SMILES): COc1cccc2c1ccc1nc3cccc(C(=O)NC(Cc4ccccc4)CN(C)C)c3nc12 (centres undefined)
- Rf [1]: 1.1
- IC50 [2]: 513 nM
- IC50 [3]: 478 nM

Structure (SMILES): COc1ccc2ccc3nc4cccc(C(=O)NCCN(C)C)c4nc3c2c1
- Rf [1]: 1
- IC50 [2]: 112 nM
- IC50 [3]: 110 nM

Structure (SMILES): CN(C)CCNC(=O)c1cccc2nc3ccc4c(N)cccc4c3nc12
- Rf [1]: 1.7
- IC50 [2]: 193 nM
- IC50 [3]: 111 nM

Structure (SMILES): CN(C)CCNC(=O)c1cccc2nc3ccc4c(NCC#N)cccc4c3nc12
- Rf [1]: 1.5
- IC50 [2]: 155 nM
- IC50 [3]: 103 nM

Structure (SMILES): COc1ccc2nc3ccc4c(OC)cccc4c3nc2c1C(=O)NCCN(C)C
- Rf [1]: 1.4
- IC50 [2]: 3620 nM
- IC50 [3]: 2640 nM

Structure (SMILES): CN(C)CCNC(=O)c1cccc2nc3ccc4c(NS(C)(=O)=O)cccc4c3nc12
- Rf [1]: 2.3
- IC50 [2]: 4990 nM
- IC50 [3]: 2130 nM

Structure (SMILES): COc1cccc2c1ccc1nc3cccc(C(=O)NCC(CN(C)C)N(C)C)c3nc12 (centres undefined)
- Rf [1]: 3.8
- IC50 [2]: 480 nM
- IC50 [3]: 126 nM

Structure (SMILES): COc1cccc2c1ccc1nc3cccc(C(=O)NCCN(CCO)CCO)c3nc12
- Rf [1]: 5.5
- IC50 [2]: 3380 nM
- IC50 [3]: 614 nM

Structure (SMILES): CN(C)CCNC(=O)c1c(O)ccc2nc3ccc4c(O)cccc4c3nc12
- Rf [1]: 1.3
- IC50 [2]: 25 nM
- IC50 [3]: 19 nM

Structure (SMILES): CN(C)CCNC(=O)c1cccc2nc3ccc4c(Cl)cccc4c3nc12
- Rf [1]: 1.4
- IC50 [2]: 159 nM
- IC50 [3]: 117 nM

Structure (SMILES): COc1cccc2c1ccc1nc3cccc(C(=O)N[C@@H](CN(C)C)C(C)C)c3nc12
- Rf [1]: 1
- IC50 [2]: 20 nM
- IC50 [3]: 21 nM

Structure (SMILES): COc1cccc2c1ccc1nc3cccc(C(=O)NC(CO)CN(C)C)c3nc12 (centres undefined)
- Rf [1]: 1.2
- IC50 [2]: 28 nM
- IC50 [3]: 23 nM

Structure (SMILES): CCC(CN(C)C)NC(=O)c1cccc2nc3ccc4c(OC)cccc4c3nc12 (centres undefined)
- Rf [1]: 1.1
- IC50 [2]: 118 nM
- IC50 [3]: 107 nM

Structure (SMILES): CC(=O)Oc1cccc2c1ccc1nc3cccc(C(=O)NCCN(C)C)c3nc12
- Rf [1]: 2.8
- IC50 [2]: 67 nM
- IC50 [3]: 24 nM

Structure (SMILES): COc1cccc2c1ccc1nc3cc(Cl)cc(C(=O)NCCN(C)C)c3nc12
- Rf [1]: 1
- IC50 [2]: 21 nM
- IC50 [3]: 20 nM

Structure (SMILES): CN(C)CCNC(=O)c1cccc2nc3ccc4c(OCc5ccccc5)cccc4c3nc12
- Rf [1]: 1.6
- IC50 [2]: 882 nM
- IC50 [3]: 556 nM

Structure (SMILES): CN(C)CCNC(=O)c1cccc2nc3ccc4c(OCC#N)cccc4c3nc12
- Rf [1]: 0.9
- IC50 [2]: 24 nM
- IC50 [3]: 28 nM

Structure (SMILES): COc1cccc2c1ccc1nc3cccc(C(=O)NCCN4CCOCC4)c3nc12
- Rf [1]: 1.7
- IC50 [2]: 1000 nM
- IC50 [3]: 597 nM

Structure (SMILES): CN(C)CCNC(=O)c1cccc2nc3ccc4c(CO)cccc4c3nc12
- Rf [1]: 3.6
- IC50 [2]: 423 nM
- IC50 [3]: 117 nM

Structure (SMILES): COc1cccc2c1ccc1nc3cccc(C(=O)NCC(C)N(C)C)c3nc12 (centres undefined)
- Rf [1]: 1.2
- IC50 [2]: 126 nM
- IC50 [3]: 101 nM

Structure (SMILES): CCN(CC)CCNC(=O)c1cccc2nc3ccc4c(OC)cccc4c3nc12
- Rf [1]: 2.4
- IC50 [2]: 1000 nM
- IC50 [3]: 412 nM

Structure (SMILES): COc1cccc2c1ccc1nc3cccc(C(=O)NC(CCO)CN(C)C)c3nc12 (centres undefined)
- Rf [1]: 1.1
- IC50 [2]: 28 nM
- IC50 [3]: 26 nM

Structure (SMILES): COc1ccc2c(ccc3nc4cccc(C(=O)NCCN(C)C)c4nc32)c1OC
- Rf [1]: 1.8
- IC50 [2]: 804 nM
- IC50 [3]: 436 nM

Structure (SMILES): CNCCNC(=O)c1cccc2nc3ccc4c(OC)cccc4c3nc12
- Rf [1]: 2.4
- IC50 [2]: 234 nM
- IC50 [3]: 99 nM

Structure (SMILES): CSc1cccc2c1ccc1nc3cccc(C(=O)NCCN(C)C)c3nc12
- Rf [1]: 0.8
- IC50 [2]: 94 nM
- IC50 [3]: 121 nM

Structure (SMILES): CN(C)CCNC(=O)c1cccc2nc3ccc4c(OCCN5CCOCC5)cccc4c3nc12
- Rf [1]: 2.4
- IC50 [2]: 236 nM
- IC50 [3]: 99 nM
